From PubChem BioAssay AID588730 (Vanderbilt Specialized Chemistry Center, 2011)
Calls of active or inactive are those of the source.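 Rule for the calls: active = fold shift at most 0.5 or above 2, or agonist peak response under 75 or over 125 percent; inactive = the rest.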

Target: Metabotropic glutamate receptor 6 (Homo sapiens) (UniProt O15303)
Experiment: Human mGluR6 profiling panel, HEK/GIRK cell-based Tl+ flux, fold shift of glutamate response, mGluR5 PAM selectivity (AID 588730)
Conditions: HEK/GIRK hmGluR6, thallium flux, glutamate CRC fold shift, at 10 µM; for Emax: measured here: glutamate max response with compound
Procedure, shortened: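 System: HEK/GIRK cells expressing human mGlu6 receptor / Probe or stimulus: glutamate as agonist, 11-point concentration-response curve in thallium buffer / Compound: single test compound dose, 10 µM final, added before agonist / Technique: FluoZin2 thallium flux fluorescence / Measure: fold shift, ratio of control glutamate EC50 to EC50 with compound / Benchmarks: vehicle-treated reference curve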

Chain of Metabotropic glutamate receptor 6 (Homo sapiens) (O15303 whole entry, looked up): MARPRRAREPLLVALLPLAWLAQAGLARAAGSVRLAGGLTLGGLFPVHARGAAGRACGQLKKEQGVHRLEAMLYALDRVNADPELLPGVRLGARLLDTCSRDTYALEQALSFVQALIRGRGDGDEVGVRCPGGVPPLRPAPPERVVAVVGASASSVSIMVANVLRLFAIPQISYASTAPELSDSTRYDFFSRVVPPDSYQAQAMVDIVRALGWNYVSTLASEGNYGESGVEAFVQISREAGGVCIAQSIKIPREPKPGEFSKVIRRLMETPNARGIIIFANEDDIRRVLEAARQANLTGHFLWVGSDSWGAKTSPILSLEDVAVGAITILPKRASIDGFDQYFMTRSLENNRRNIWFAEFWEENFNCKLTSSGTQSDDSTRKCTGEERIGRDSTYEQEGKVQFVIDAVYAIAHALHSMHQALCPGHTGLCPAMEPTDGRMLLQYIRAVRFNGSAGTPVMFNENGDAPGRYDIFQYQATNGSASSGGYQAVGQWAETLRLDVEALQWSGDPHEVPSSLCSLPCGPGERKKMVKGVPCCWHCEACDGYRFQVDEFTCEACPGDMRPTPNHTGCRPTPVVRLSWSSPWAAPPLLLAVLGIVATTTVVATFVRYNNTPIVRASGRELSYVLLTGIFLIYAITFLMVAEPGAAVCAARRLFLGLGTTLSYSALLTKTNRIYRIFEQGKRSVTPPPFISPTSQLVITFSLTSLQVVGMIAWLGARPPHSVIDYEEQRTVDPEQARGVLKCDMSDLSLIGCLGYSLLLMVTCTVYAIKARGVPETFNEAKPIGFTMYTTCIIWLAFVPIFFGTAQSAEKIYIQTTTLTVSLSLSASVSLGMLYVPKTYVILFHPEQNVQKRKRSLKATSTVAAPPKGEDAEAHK

fold shift | Emax [%] | Compound
0.98 (inactive) | 90 | CC1(NC(=O)c2ccc(C#Cc3cccc(F)c3)cn2)COC1
1.04 (inactive) | 93 | C[C@@H](NC(=O)c1ccc(C#Cc2cccc(F)c2)cn1)C(C)(C)O
